Results taken from the EternaBench riboswitch data.

Test system: MS2 coat protein
Assay: apparent Kd, MS2 coat protein; higher = weaker binding; RNA-MaP array; FMN 200 µM where present
Outline: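 Apparent Kd: the median of filtered binding-curve fits from single clusters. Designs were transcribed on Illumina sequencing-chip clusters by stalled E. coli RNA polymerase and titrated with SNAP-549-labelled MS2 coat protein from 0.7 or 1.5 nM, doubling to 3 µM, in 100 mM Tris-HCl pH 7.5, 80 mM KCl, 4 mM MgCl2, BSA, DTT, yeast tRNA and Tween-20. Each series ran without and then with constant ligand, and green signal was normalised to red-channel RNA signal and control-cluster median Fmax.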

[1] = designed as: OFF switch for flavin mononucleotide, no ligand
[2] = ligand present: flavin mononucleotide, designed as: OFF switch for flavin mononucleotide
[3] = designed as: ON switch for flavin mononucleotide, no ligand
[4] = ligand present: flavin mononucleotide, designed as: ON switch for flavin mononucleotide

GGAUAGGACAGAGGAUAUACAUGCUAGAGAUACUAGCAAAAUUUCCUCACAUGAGGAUCACCCAUGUAGAAGGCUGUCCUAUCG
apparent Kd [1]: 28.5 nM
apparent Kd [2]: 673 nM

AGUGGUGGAGGAUAUACAUGAGGAUCACCCAUGUAAAUCACACAUGUGGUCAAAGCAUGUAGAAGGCCACUACA
apparent Kd [1]: 99.6 nM
apparent Kd [2]: 109 nM

AUCAUUCGUGUAGGAUAUGCGUGACGAAGUCAUGCAGAAGGACAUGAGGAUCACCCAUGUCUUUCUCGAGCUGUAGCUCGAGGA
apparent Kd [1]: 23.9 nM
apparent Kd [2]: 156 nM

GGGCUGGUAACAGGAUAUCGUGCCUGGCCGGAUUACAUGAGGAUCACCCAUGUCGUUGGAACCAACGAGAAGGGUUGCCUCCCG
apparent Kd [3]: 199 nM
apparent Kd [4]: 28.7 nM

UUGGACGUCGUAGGAUAUGUAGGAUAUUCAUACAUGAGGAUCACCCAUGUUGACAUGGAAGAAGGACAGAAGGACGAUGUCCAU
apparent Kd [3]: 8.63 nM
apparent Kd [4]: 4.56 nM

AGAAGGCUACAGAAGGGACACACACGGUGGGAGUCAGGAUAUGUAGUGAAAACGUUACAUGAGGAUCACCCAUGUAGACCUUCC
apparent Kd [3]: 141 nM
apparent Kd [4]: 18.4 nM

CGCGGUACUUAGGUACCACACAUGAGGAUCACCCAUGUAUCACAGGAUAUGCAUGAUAUAUUCAGGCAGAAGGGUGAUCUUACC
apparent Kd [3]: 37.8 nM
apparent Kd [4]: 99.4 nM

CCCUCGGCGUGUAGAUACAUACAUGAGGAUCACCCAUGUGAGAAGGAUAUGCACGCGUGCUGCCGGCAGAAGGUCUAGAUGGUG
apparent Kd [1]: 25.4 nM
apparent Kd [2]: 29.8 nM

AUCAGCUCGUCAGGAUAUACGUCACUGCGUCAGCAGUGUGGUAAGAGCACAUGAGGAUCACCCAUGUAGAAGGGACGAGCUGAU
apparent Kd [1]: 6.31 nM
apparent Kd [2]: 9.48 nM

GGGCUCGGAGGAUAUACAUGAGGAUCACCCAUGUAGGGCUCGGGUAUUUCUGGGUCUUGUAGAAGGCUGGGUCU
apparent Kd [1]: 21.3 nM
apparent Kd [2]: 30 nM

CGGCAAGUCACAGGAUAUGGUGAUGUACAUGAGGAUCACCCAUGUCCGUCUUCUCUCACAAGAUGCCAGAAGGGUGACUCCCGG
apparent Kd [3]: 852 nM
apparent Kd [4]: 120 nM

AAUCCACAUGAGGAUCACCCAUGUCAGGAUAUGGUGACGCGGGUUUCGGUGCGUGUUGCCAGAAGGGACGGCUG
apparent Kd [1]: 27 nM
apparent Kd [2]: 46.7 nM

GAAGCACGCAUUAACAUGAGGAUCACCCAUGUGAAAACACGUGAGGAUAUGGAUCUGAAGAAGAUCCAGAAGGCACCGUGCUAA
apparent Kd [3]: 5.44 nM
apparent Kd [4]: 4.78 nM

UAAAUUUACAAGAAGGCUAACAUGAGGAUCACCCAUGUUGUACAUGGAUAUAGAGGAUAUUGCUAAUAAUUAUUUAUCAUAAUU
apparent Kd [1]: 24.2 nM
apparent Kd [2]: 19.5 nM

ACAUUUAAUACAGGAUAUGUUAGUAUACAGUUGAUUGGUUAUUACAUUAUAACAGAAGGGUAGAACAUGAGGAUCACCCAUGUA
apparent Kd [3]: 153 nM
apparent Kd [4]: 73.2 nM

AAAAAGGCAGGAUAUACAAAAAAAAAAAAAAAAAAGGAGGGACAUGAGGAUCACCCAUGUAGAAGGGCCAAAAA
apparent Kd [1]: 66.5 nM
apparent Kd [2]: 134 nM

UCGACCAGCGCCAGUCAAACAUGAGGAUCACCCAUGUACUCCAGAAGGCCGCCCAAGAACGGAGUGGAGGAUAUGGAGGUUCUC
apparent Kd [3]: 43.2 nM
apparent Kd [4]: 36.7 nM

AUCAGCUCGUCAGGAUAUACGUCACUGCGUCAGCAGUGUGGUAAGAUCACAUGAGGAUCACCCAUGUAGAAGGGACGAGCUAAU
apparent Kd [1]: 13.7 nM
apparent Kd [2]: 334 nM

UGGUACUAGGGAGGAUAUGGGAAGAUACAUGAGGAUCACCCAUGUUUAUGAAUGCCGAGAGGCAACUAGAAGGCCCUAGUACCU
apparent Kd [3]: 292 nM
apparent Kd [4]: 13 nM

UUGGACGUCGUAGGAUAUGUAGGAUAUUCCUACAUGAGGAUCACCCAUGUUGACAUGGAAGAAGGACAGAAGGACGAGGUCCAU
apparent Kd [3]: 241 nM
apparent Kd [4]: 4.93 nM

CUAGCUAUCGGAGGAUAUUCAUACCGGAAACGGACAUGAGGAUCACCCAUGUGCCGAAAGGCUUGGGAGAAGGCCGAUAGCUAG
apparent Kd [3]: 272 nM
apparent Kd [4]: 20.6 nM

CGGGUCUGAGGAUAUCCAUCUUCAUACAUGAGGAUCACCCAUGUUCACCCUUGGGUUCCCGGAGAAGGCAGUUUUC
apparent Kd [1]: 65 nM
apparent Kd [2]: 67.8 nM

CGAAGUCCGUAGAAGGGUGACAUGAGGAUCACCCAUGUGCGAGCGGAGGGAGUCAGCGGCUCGCCACAGGAUAUACGGAGCACG
apparent Kd [3]: 61.2 nM
apparent Kd [4]: 51 nM

ACUUCACAUGAGGAUCACCCAUGUCAGGAUAUCCAGCACUAGCAGGCUCGCUCUUGAAGGAGAAGGGACGGGUA
apparent Kd [1]: 46.1 nM
apparent Kd [2]: 54.6 nM

UUGUUAUAUGUAGGAUAUGCAUAUUAUUAUUAUGCAGAAGGACAUGAGGAUCACCCAUGUAUAUUGUUAUUAUAUAUUAUAUAU
apparent Kd [1]: 24.2 nM
apparent Kd [2]: 32.5 nM

UCUCGUUUCGCAGGAUAUGCUGGUCGGUAAUAUACCGGCCACAUGAGGAUCACCCAUGUGCCACAGCAGAAGGGUGACACUAGA
apparent Kd [3]: 634 nM
apparent Kd [4]: 65.7 nM

ACCAAUGGAGGAUAUACAUGAGGAUCACCCAUGUAUAACCUACAUAGGUGAAAAUUAUGUAGAAGGCCAUUGGA
apparent Kd [1]: 14.6 nM
apparent Kd [2]: 13.4 nM

UUAUGCUUAGAGAAGGUUCAAACUACAUAUUGCGCACAUGAGGAUCACCCAUGUUGGUGAAUAAGAAAGGAUAUUUGACUGUGC
apparent Kd [1]: 245 nM
apparent Kd [2]: 171 nM

CGCUAGUCAGGAUAUACGAACAUGUCACCAGACGUGAAGGGACAUGAGGAUCACCCAUGUAGAAGGGACUAGCA
apparent Kd [1]: 90.5 nM
apparent Kd [2]: 267 nM

CUCAUUAGUCAGGAUAUCGUGUGGGUAAUUGUACGAGAAGGGACGACAUGAGGAUCACCCAUGUGGUCUUUGAG
apparent Kd [1]: 71 nM
apparent Kd [2]: 317 nM

GCGAAGAACGAGAAGGCCACUACAUGAGGAUCACCCAUGUCGUGGAGUAUUGGAGGAUAUCGUUCGGCGUCUCAUGAGGACAUA
apparent Kd [1]: 4.95 nM
apparent Kd [2]: 5.22 nM

UUGGACGUCGUAGGAUAUGUAGGAUAUUGCUACAUGAGGAUCACCCAUGUUGACAUGGAAGAAGGACAGAAGGACGAUGUCCAU
apparent Kd [3]: 43.8 nM
apparent Kd [4]: 5.59 nM

UUAAAUCAUGUAGGAUAUGCAUGGCGAAGCUACGCAGAAGGACAUGAGGAUCACCCAUGUUAUAGCUACCGAGUAAGGUGGCAA
apparent Kd [1]: 92.6 nM
apparent Kd [2]: 227 nM

GUCGUGUGAGGAUAUGAUUAUUAGGCGGGAUUGCGACUGCUUCAGAAGGCACAUGAGGAUCACCCAUGUAUGAA
apparent Kd [1]: 11.4 nM
apparent Kd [2]: 39 nM

UGAUCGAGAGAUCUUAGAUUCUGGUAGGAUAUACAUUAUAGAAGAUAUACAUGAGGAUCACCCAUGUAGAAGGACUAGAGUCUA
apparent Kd [1]: 6.73 nM
apparent Kd [2]: 9.72 nM

UGUCUGUCAGGAUAUCCAGAAGAGAAGAAAGUAAGAUGAGUGGAGAAGGGACAUGAGGAUCACCCAUGUAAUUA
apparent Kd [1]: 31 nM
apparent Kd [2]: 36.4 nM

UUGGCGCGAUCCUUGGUCUCACAUGAGGAUCACCCAUGUAGAGAGGAUAUGCAUAGGGCCCAAUGGCAGAAGGCUCUACAUGAG
apparent Kd [1]: 67.1 nM
apparent Kd [2]: 71.2 nM

UUAGGAUCAGGAUAUGAUGUUUUAAACAUGAGGAUCACCCAUGUAGAUCCUGAUUCAACAUCAGAAGGGAUAAUUU
apparent Kd [2]: 21.5 nM

GUUUUUCCUCAUGUACAUGAGGAACAUGAGGAUCACCCAUGUAGAAGGAUUUCCCUUAAAUUAAAAUAGGAUAUACAUAUAUUU
apparent Kd [1]: 88.6 nM
apparent Kd [2]: 58.9 nM

UUAAUAUAUCAGGAUAUGAUUAUAUGUGUUGAAUCAGAAGGGAUAACAUGAGGAUCACCCAUGUUGUGGAGUGA
apparent Kd [1]: 69.3 nM
apparent Kd [2]: 206 nM

AGUGUCGGCACAGGAUAUGAGAUGCCGGCAGACAUGAGGAUCACCCAUGUAAGCGAACCGGGCAGUCAGAAGGGUGAUCGACGA
apparent Kd [3]: 161 nM
apparent Kd [4]: 29.7 nM

GGAGCUCCUGACAUGAGGAUCACCCAUGUUCACUUAUUAACUCAGGAUAUCGUCUCGAAACGAGACGAGAAGGGAGAUGCUCCU
apparent Kd [3]: 8.36 nM
apparent Kd [4]: 6.76 nM

GUCGGAAACGACAAAAGUAGCAUACGAGAAGGUUGAUCCAAGACAUGAGGAUCACCCAUGUAGUUAGAGGAUAUUGGAUGCUAC
apparent Kd [3]: 163 nM
apparent Kd [4]: 116 nM

GUGUACAGAGGAUAUACUCGAAUCUAGCGAAGCUAGGUUUGACAUGAGGAUCACCCAUGUAGAAGGCUGUACAC
apparent Kd [1]: 14.6 nM
apparent Kd [2]: 18.9 nM

GUGCCUUGGGAGAAGGUUACAUGCAAAGCAUUUAAAGGAUAUUCAUACCGGAAACGGACAUGAGGAUCACCCAUGUGGCACAAA
apparent Kd [3]: 870 nM
apparent Kd [4]: 145 nM

GGAAGACAAAGUCUUCCAUUACGAACAUGAGGAUCACCCAUGUAGGAUAUGCUUCUCAAAGAGAAGCAGAAGGACAUGUGUCUU
apparent Kd [1]: 26.6 nM
apparent Kd [2]: 134 nM

AGAUGUACCUAGGAUAUCCGUCUUAUUGGACUAGGAGAAGGAGGUACAUGAGGAUCACCCAUGUAUGACUCCUG
apparent Kd [1]: 11.5 nM
apparent Kd [2]: 14 nM

GUUCUGCUAGGAUAUGCAUCAACGGGAUAGCCUACGCGGAAACAUGAGGAUCACCCAUGUAGAAGGAGCUGAAC
apparent Kd [1]: 30.3 nM
apparent Kd [2]: 30.6 nM
